# Compounds with a hit are over-represented: about 2% of the library has one in this group of screens.
# ASAP1 inh: inhibitors of human ASAP1 ArfGAP activity; Q9ULH1; ASAP1-stimulated ARF1 GTP hydrolysis, GDP FP detection; inhibition, % at 16.5 µM; 360,000 compounds, 0.19% hits; in the data active = inhibition above about 25%;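 also: 0% = vehicle with enzyme and substrate and 100% = no enzyme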
# ARFGAP1 inhibitor: rat ARFGAP1 inhibition | inhibition, % at 16.5 µM | AID 651572 | Arfgap1-stimulated ARF1 GTP hydrolysis, GDP FP detection | Q62848 | 360,000 compounds, 0.26% hits;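 active = inhibition above a per-plate limit, mean inhibition of low control wells plus 3 SD, cut at about 25% in these data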;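 also: 0% = DMSO wells with enzyme and 100% = wells lacking Arfgap1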
#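 Assay system: Rat Arfgap1 GAP domain (His6, aa 1-136), purified enzyme | Buffer or medium: HEPES 25 mM pH 7.5, NaCl 150 mM, MgCl2, DTT | Schedule: GTP hydrolysis reaction 2 h at 25 °C | Signal: FP of antibody-bound GDP Alexa 633 tracer, ex 620/em 688 nm | Measure: Percent inhibition of Arfgap1-stimulated GTP hydrolysis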
# LEDGF integ inh: blocks HIV-1 LEDGF/p75-dependent DNA integration; TR-FRET IN-LEDGF/p75 DNA integration, Eu/Cy5; 370,000 compounds, 0.64% hits; inhibition, % at 3.7 µM;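 active = inhibition above the screen-wide mean plus 3 SD, cut at about 13% in these data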;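 also: signal is the Cy5 over europium emission ratio at 671 and 618 nm; 0% = plate median of compound wells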
# UHRF1 MBD2 ctr: blocks human UHRF1 binding to methylated DNA. Q96T88. UHRF1 binding to methylated oligo, TR-FRET. inhibition, % at 4.4 µM. 370,000 compounds, 0.75% hits; in the data active = inhibition above about 21%;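 also: UHRF1 SRA domain binding a hemimethylated CpG hairpin DNA probe; 0% = median of test compound wells and 100% = reference inhibitor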
# TDP2 absorb: TDP2 (human) inhibition, absorbance primary screen | inhibition, % at 12.8 µM | recombinant TDP2, T5PNP hydrolysis, p-nitrophenol absorbance 415 nm | 370,000 compounds, 0.34% hits | O95551;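 active = inhibition above the mean of all tested compounds plus 3 SD, set per campaign, cut at about 25% in these data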;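 also: 0% = DMSO with enzyme and 100% = buffer with substrate but no TDP2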
#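 Evaluation: % inhibition relative to enzyme-containing and enzyme-free wells. Material: recombinant human TDP2. Benchmarks: enzyme-free and DMSO wells. Timing: enzyme reaction with compound for 2 h at 37 °C. Compound dosing: 12.8 µM only. Measured by: p-Nitrophenol epi absorbance. Reagent: T5PNP substrate at 5 mM, a TopII-DNA adduct mimic. Replication: single well per compound.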
# MBD2 inh: inhibitors of human MBD2 binding to methylated oligonucleotide; Q9UBB5; TR-FRET; inhibition, % at 4.4 µM; 370,000 compounds, 0.31% hits; in the data active = inhibition above about 13%
# Target sequence (Q9UBB5 whole entry, looked up): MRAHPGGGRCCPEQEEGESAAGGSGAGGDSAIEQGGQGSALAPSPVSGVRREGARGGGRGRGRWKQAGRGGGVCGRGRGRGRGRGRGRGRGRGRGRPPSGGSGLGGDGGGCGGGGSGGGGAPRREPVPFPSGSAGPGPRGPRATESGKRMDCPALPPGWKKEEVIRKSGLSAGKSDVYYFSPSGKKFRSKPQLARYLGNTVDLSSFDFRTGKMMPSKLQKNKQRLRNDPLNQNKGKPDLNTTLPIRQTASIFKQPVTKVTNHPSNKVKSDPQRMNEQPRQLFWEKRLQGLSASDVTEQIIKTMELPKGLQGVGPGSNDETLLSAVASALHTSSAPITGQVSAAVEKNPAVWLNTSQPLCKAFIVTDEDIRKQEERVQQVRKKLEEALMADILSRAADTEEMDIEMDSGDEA
# IN multimer act: activates HIV-1 integrase multimerization in LEDGF counter-screen | shares compounds with LEDGF integ inh | AID 1053131 | 2,000 compounds, 17% hits | activation, % at 7.7 µM | TR-FRET HIV-1 integrase multimerization, biochemical; in the data active = activation above about 8.9%
# TR-FRET interf: counter-screen for LEDGF/p75 integration inhibitors: TR-FRET optical interference; 2,000 tested, under 10 active; TR-FRET optical interference counterscreen, HIV-1 IN multimerization; inhibition, % at 7.7 µM; shares compounds with LEDGF integ inh; AID 1053135;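 active = inhibition above the mean over all tested compounds plus 3 SD, which no compound reached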;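 also: 0% = integrase with antibodies and DMSO and 100% = antibodies without integrase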
# IN-LEDGF confirm: confirmation of HIV-1 LEDGF/p75-dependent integration inhibitors; shares compounds with LEDGF integ inh; inhibition, % at 3.7 µM; 2,000 compounds, 36% hits; TR-FRET LEDGF/p75-dependent HIV-1 integration, biochemical; in the data active = inhibition above about 14%
# Starred values were filed as active, the others as inactive; . = no result shown.
SMILES,ASAP1 inh,ARFGAP1 inhibitor,LEDGF integ inh,UHRF1 MBD2 ctr,TDP2 absorb,MBD2 inh,IN multimer act,TR-FRET interf,IN-LEDGF confirm
COc1ccc(C2C(C(=O)N3CCCCC3C)CC(=O)N2c2ccc(OC)cc2)cc1 (centres undefined),.,.,-3,0,-1,2,.,.,.
O=C(CSc1nnc(-c2cnccn2)n1-c1ccccc1)c1ccc(F)cc1,.,.,2,0,0,-1,.,.,.
Nc1cc2cccnc2cc1Cl,-10,3,18*,7,9,-3,5,-16,27*
CN(C)C(=O)c1cn(N(C)c2ncc(C(F)(F)F)cc2Cl)c(=O)c2ccccc12,-8,7,1,1,3,-2,.,.,.
Cc1cccc(CCNC(=O)Cn2nc(-c3ccccc3)ccc2=O)c1,.,.,-3,-1,5,1,.,.,.
C[C@H]1Cn2nnc(-c3ccccc3)c2Cn2c3ccccc3c(=O)n21,.,.,5,1,-5,3,.,.,.
COc1ccc(CS(=O)(=O)CC(C)(O)c2ccc(Cl)cc2)cc1 (centres undefined),-17,-4,14*,-3,10,-5,0,-2,0
COC(=O)c1cc(-c2ccc(C)c3ccccc23)c(=O)n2c1CCC2,.,.,2,1,-3,1,.,.,.
Cc1nn(C)c(-c2n[nH]c(=S)n2Cc2ccco2)c1Cl,8,-6,20*,8,1,7,1,-5,-6
Cc1cccc(NC(=O)c2cccc3c2-c2ccccc2C3=O)c1C,.,.,-2,-2,0,-1,.,.,.
CC(=O)c1ccc(-c2cnc3c(NC=O)cc(-c4cnn(C)c4)cn23)cc1,23,9,24*,-10,3,-11,-1,7,4
Oc1cc(NCCc2cccnc2)cc2cccnc12,-9,-7,18*,-12,15,-10,2,-11,21*
NC(c1csc(Nc2ccccn2)n1)C1CCCCC1 (centres undefined),1,1,14*,-1,-11,0,0,1,3
FC(F)(F)c1cccc(OCCOCCn2cncn2)c1,-11,12,21*,2,2,0,-2,12,11
Cc1ccc(Cn2cc(CN3CC=CS3(=O)=O)nn2)cc1,.,.,3,5,0,-5,.,.,.
CC(NS(=O)(=O)c1ccc(Cl)cc1)C(=O)NCc1ccco1 (centres undefined),-6,8,18*,25*,-15,10,0,2,-11
O=C(NC(Cc1ccccc1)C(=O)O)/C(=C/c1ccc(Cl)cc1)NC(=O)c1ccccc1 (centres undefined),-10,3,20*,-2,11,2,2,-8,15*
CC1=C(C(=O)Nc2ccccc2)C(c2ccc(C)o2)n2c(s/c(=C\c3ccco3)c2=O)=N1 (centres undefined),15,2,29*,16,-1,11,3,-14,6
Fc1ccccc1CSc1nc2ncc(Br)cc2[nH]1,-4,12,-7,0,8,-4,.,.,.
Cc1cc(=O)n2[nH]c(-c3ccsc3-n3c(C)ccc3C)cc2n1,14,4,28*,18,0,10,25*,-127,50*
Clc1ccc(CN2CCN(N=Cc3cccc(OCc4ccccc4)c3)CC2)cc1,.,.,5,0,-7,1,.,.,.
COc1ccc(/C=N/NC(=O)c2ccncc2)cc1CN1CCN(c2ccc(F)cc2)CC1,0,5,-5,-1,-8,-3,.,.,.
CCn1c(=O)c(C(=O)CN2CCN(S(=O)(=O)c3cc(C)ccc3C)CC2)c(N)n(Cc2ccccc2)c1=O,14,3,50*,-2,10,0,1,-6,-5
Cc1ccc(Cc2c(C3CCCCC3)nc3ccc(Br)cn23)cc1,-4,-6,-2,15,8,7,.,.,.

# Source: PubChem (The Scripps Research Institute Molecular Screening Center)
